Source: PubChem BioAssay
SIAE primary: inhibitors of human sialic acid acetylesterase SIAE. SIAE FP-Rh probe binding, fluorescence polarization. AID 1053197. inhibition, % at 9.66 µM. Q9HAT2. 370,000 tested, 0.69% active;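 active = inhibition above a cutoff: mean of compounds within the control limits plus 3 SD of those, cut at about 17% in these data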;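 also: 0% = plate median of compound wells and 100% = probe without SIAE protein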
ABHD4 inh: inhibitors of mouse ABHD4. Q8VD66. purified mABHD4, FP-Rh probe fluorescence polarization. inhibition, % at 8.92 µM. 370,000 tested, 0.54% active;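 active = inhibition exceeding the mean over every tested compound plus 3 SD, cut at about 30% in these data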;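 also: 0% = plate median of compound wells and 100% = S159A mutant with DMSO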
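Assay system: wild-type mouse ABHD4 protein; compound: single nominal dose of 8.92 µM, 0.89% DMSO final; schedule: 45 min + 60 min at 25 °C; measured by: FP readout, ex 525 nm / em 598 nm; evaluation: % inhibition of FP-Rh probe binding versus controls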
TCR-CD3 inh: inhibitors of human TCR-CD3 interaction | inhibition, % at 9.4 µM | 360,000 tested, 0.37% active | TAMRA-labeled TCR probe fluorescence, biochemical; in the data active = inhibition above about 19%;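 also: recombinant mutant TCR 2C K166C tagged with TAMRA read by polarization; 0% = receptor in buffer alone and 100% = receptor with positive control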
HTRA1 inhibitor: blocks human HTRA1 serine peptidase; inhibition, % at 5.96 µM; recombinant HTRA1, FP-rhodamine activity-based probe, fluorescence polarization; 340,000 tested, 0.5% active; AID 504803; Q92743; in the data active = inhibition above about 36%;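 also: 0% = enzyme with DMSO and 100% = wells lacking enzyme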
Target sequence (Q92743 whole entry, looked up): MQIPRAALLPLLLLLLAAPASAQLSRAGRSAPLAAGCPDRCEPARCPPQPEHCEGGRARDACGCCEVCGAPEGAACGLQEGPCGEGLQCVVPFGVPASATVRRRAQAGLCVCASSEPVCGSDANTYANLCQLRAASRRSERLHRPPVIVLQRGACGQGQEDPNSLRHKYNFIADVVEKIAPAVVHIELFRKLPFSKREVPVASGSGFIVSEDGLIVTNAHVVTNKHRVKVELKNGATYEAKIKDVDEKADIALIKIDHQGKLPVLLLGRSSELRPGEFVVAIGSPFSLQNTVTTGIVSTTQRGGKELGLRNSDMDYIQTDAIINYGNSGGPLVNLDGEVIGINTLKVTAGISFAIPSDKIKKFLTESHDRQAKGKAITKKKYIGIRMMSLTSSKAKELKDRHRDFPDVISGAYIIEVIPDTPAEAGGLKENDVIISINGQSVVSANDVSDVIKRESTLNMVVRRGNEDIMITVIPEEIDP
PRMT1 FP inh: PRMT1 (human) inhibition, primary screen; Q99873; recombinant PRMT1, activity-based probe fluorescence polarization; inhibition, % at 2.79 µM; 370,000 tested, 1.3% active; AID 652257;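 active = inhibition above about 21% made by adding two undisclosed values, limit read from the data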
SIAE confirm: human SIAE inhibition, confirmation | shares compounds with SIAE primary | SIAE FP-Rh activity-based probe, fluorescence polarization | inhibition, % at 9.66 µM | 2,300 tested, 13% active | AID 1117263;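 active = mean inhibition of the replicates above the hit cutoff set in the primary screen, cut at about 17% in these data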;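 also: 0% = SIAE with DMSO and probe and 100% = probe without SIAE; inhibitors lower polarization as more probe stays unbound to SIAE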
An asterisk follows results filed as active; . = no result shown. An excerpt weighted towards active compounds, which were near 2.5% of everything screened.

SMILES	SIAE primary	ABHD4 inh	TCR-CD3 inh	HTRA1 inhibitor	PRMT1 FP inh	SIAE confirm
CC(=O)Nc1ccc(N=Cc2c(O)c(C(=O)Nc3ccccc3)cc3ccccc23)cc1	6.8	-5.7	1.6	.	5.9	.
CN(C)c1ccc(NC2=C([N+](=O)[O-])CS(=O)(=O)C2)cc1	18.0*	29.2	7.1	21.1	11.8	7.9
COc1ccc(NC(=O)C2Cc3cccc(OC)c3O/C2=N\O)cc1 (centres undefined)	-9.4	3.6	-0.4	1.2	0.9	.
COC(=O)c1cc(=O)nc(NN=C(C)C)s1	-1.1	-1.1	-2.5	.	0.6	.
COc1ccc(C2=NN(c3ccccc3)C(=O)/C2=C\c2ccc(O)c(OC)c2)cc1	19.0*	4.3	4.4	8.1	1.6	5.5
CCOC(=O)c1c(C)[nH]c(O)c1C=Nc1ccccc1	22.1*	4.4	5.5	16.1	10.2	2.7
CCc1nnc(NC(=O)CCc2c[nH]c3ccccc23)s1	18.2*	1.4	-1.1	-1.3	1.1	4.9
CCOC(=O)c1c(-c2ccccc2)csc1NC(=O)/C(C#N)=C/c1ccc(O)c(OC)c1	18.9*	-8.8	-9.4	-38.1	-3.7	13.6
CN(C)CC(=O)N[C@H]1C[C@@H]2O[C@@H](CO)CC[C@@H]2O[C@@H]1CCc1ccc(-c2ccc(F)cc2)cc1	-2.3	7.0	.	.	-5.2	.
CC(CC(=O)N1CCN(S(=O)(=O)c2ccc(Cl)cc2)CC1)n1cncn1 (centres undefined)	18.5*	-5.6	-2.1	-3.4	-2.2	-3.7
O=C(NCCc1c[nH]c2ccccc12)OCc1cn(Cc2cccc(F)c2F)nn1	-3.8	-2.4	.	.	-1.1	.
O=C(NC1CC1)c1cccc(S(=O)(=O)Nc2ccccc2F)c1	17.3*	-1.8	8.6	0.9	-1.1	-2.8
Cn1c(SCc2ccccc2)nnc1-c1cnccn1	19.6*	11.0	-1.2	3.6	-2.6	6.0
CCOc1ccc(N(CC(=O)Nc2c(C)n(C)n(-c3ccccc3)c2=O)S(=O)(=O)c2ccc(C(C)(C)C)cc2)cc1	-2.9	-0.7	.	.	0.7	.
Cc1ccccc1CN1CCN(C(=O)[C@H]2O[C@@H](n3cnc(C(N)=O)n3)[C@H](O)[C@@H]2O)CC1	18.7*	-2.7	3.9	.	-0.8	29.0*
Cc1ccccc1/[N+]([O-])=C/c1cccs1	0.8	3.2	6.7	6.9	5.7	.
NNC(=S)NC1CC2CC1C1C=CCC21 (centres undefined)	1.7	-5.0	-6.7	-12.2	0.6	.
CC(=O)c1ccc(OCC(=O)NC(=O)NC2CCCC2)cc1	18.3*	2.6	2.6	2.8	-2.8	3.8
Cc1cc(C)nc(SCC(=O)NN=Cc2ccc(C)o2)n1	18.3*	8.1	-6.2	0.0	3.2	6.0
Cc1cccc(/C(N)=N/OC(=O)c2ccc(F)cc2)c1	20.5*	2.9	-2.7	2.3	2.3	-1.0
CCOC(=O)N1CCN(CC(O)COc2ccccc2C(C)C)CC1 (centres undefined)	-0.9	0.0	-2.6	-3.1	-1.8	.
Cc1ccc(C(=O)NNC(=O)c2cccc(S(=O)(=O)N3CCOCC3)c2)cc1	5.9	2.8	0.5	3.2	-0.4	.
COc1ccc(Nc2ncnc3sc(-c4ccccc4)cc23)cc1	33.0*	1.2	-8.9	-20.3	3.9	1.4
CCc1cc(/C(Cc2csc(C)n2)=N/O)c(O)cc1O	19.2*	-1.0	-5.0	18.9	-0.8	14.2
Oc1ccc(Oc2ccccc2F)c2cccnc12	3.9	2.8	.	.	-2.8	.
SMILES	SIAE primary	ABHD4 inh	TCR-CD3 inh	HTRA1 inhibitor	PRMT1 FP inh	SIAE confirm
O=C(COC(=O)C1COc2ccccc2O1)NC(=O)NC1CCCCC1 (centres undefined)	46.9*	0.3	-6.3	-6.6	1.9	-3.1
COc1cc(S(=O)(=O)NCc2ccccc2)ccc1F	19.4*	0.5	-5.3	-2.4	-2.0	-2.7
O=C(NCCc1c[nH]c2ccccc12)C(=O)c1c[nH]c2ccccc12	26.6*	-7.9	6.4	-19.2	3.5	-4.6
Cn1c(=O)oc2cc(S(=O)(=O)N3CCC(C(=O)N4CCN(c5ccccc5)CC4)CC3)ccc21	11.8	-6.0	2.0	-2.6	-1.6	.
CC(C)N(Cc1cn(Cc2ccccc2)nn1)S(=O)(=O)c1ccc(F)cc1Br	4.5	-0.8	.	.	-7.8	.
CC(C)c1ccc(Nc2n[nH]c(=S)s2)cc1	1.7	2.8	-6.1	.	16.6	.
